Data as given in ChEMBL document CHEMBL3272265, “Interferon inducing activities of derivatives of 1,3-dimethyl-4-(3-dimethylaminopropylamino)-1H-pyrazolo(3,4-b)quinoline and related compounds” (J Med Chem, 1976).
Active and inactive are the calls of the source. The rule behind the calls is not given here.

Legend:
Mus musculus [1] = test: Toxicity in CD-1 mouse at 300 mg/kg, ip; format: organism-based; design: dose 300 mg/kg, route intraperitoneal; details: in vivo
Mus musculus [2] = test: Induction of interferon level in CD-1 mouse serum at 100 mg/kg, ip after 18 to 20 hrs by vesicular stomatitis virus plaque reduction assay; format: functional, organism-based; design: dose 100 mg/kg
Method in brief: (§1)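 Dosing was oral or ip in 15-g female CD-1 mice, at least three per dose level, with compound in sterile distilled water as a solution or suspension. Pooled sera were collected 18–20 hr after dosing. Interferon units/ml were quantified by a plaque reduction assay on mouse L cells with vesicular stomatitis virus challenge, run against an NIAID reference mouse interferon standard.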

Mus musculus [3] = test: Induction of interferon level in CD-1 mouse serum at 400 mg/kg, po after 18 to 20 hrs by vesicular stomatitis virus plaque reduction assay; format: functional, organism-based; design: dose 400 mg/kg; method in brief: as §1
Mus musculus [4] = test: Induction of interferon level >= 32 units/mL in ip dosed CD-1 mouse serum after 18 to 20 hrs by vesicular stomatitis virus plaque reduction assay; format: functional; details: CD-1, Serum, read-out: MED
Method in brief: (§2)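 Female CD-1 mice (15 g; at least three per dose) received compound dissolved or suspended in sterile distilled water, orally or ip. They were bled 18–20 hr later and sera pooled. Interferon was titrated by plaque reduction in mouse L cells challenged with vesicular stomatitis virus, with an NIAID reference mouse interferon standard. MED was the lowest dose giving ≥32 units/ml. Top doses were 400 mg/kg po and 300 mg/kg ip.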

Mus musculus [5] = test: Induction of interferon level >= 32 units/mL in po dosed CD-1 mouse serum after 18 to 20 hrs by vesicular stomatitis virus plaque reduction assay; format: functional; details: CD-1, Serum, read-out: MED; method in brief: as §2
Mus musculus [6] = test: Induction of interferon level in CD-1 mouse serum at 50 mg/kg, ip after 18 to 20 hrs by vesicular stomatitis virus plaque reduction assay; format: functional, organism-based; design: dose 50 mg/kg; method in brief: as §1
Mus musculus [7] = test: Induction of interferon level in CD-1 mouse serum at 300 mg/kg, ip after 18 to 20 hrs by vesicular stomatitis virus plaque reduction assay; format: functional, organism-based; design: dose 300 mg/kg; method in brief: as §1

SMILES	Activity (Mus musculus [1])	Activity (Mus musculus [2])	other results
Cc1nn(CC(F)(F)F)c2nc3ccccc3c(NCCCN(C)C)c12.Cl	Toxic	inactive	
CN(C)CCCNc1c2ccccc2nc2ccccc12.Cl			Activity (Mus musculus [3]): inactive; minimal effective dose (Mus musculus [4]): ≥ 300 mg/kg
CCc1n[nH]c2nc3ccccc3c(NCCCN(C)C)c12.Cl	Toxic	inactive	
Cc1nn(C)c2nc3ccccc3c(NCc3cccnc3)c12.Cl	Toxic	inactive	
Cc1cccc2c(NCCCN(C)C)c3c(C)nn(C)c3nc12.Cl	Toxic	inactive	
COc1ccc2nc3c(c(C)nn3C)c(NCCCN(C)C)c2c1.Cl	Toxic	inactive	minimal effective dose (Mus musculus [5]): 200 mg/kg
Cc1nn(C)c2nc3ccc(I)cc3c(NCCCN(C)C)c12.Cl	Toxic	inactive	minimal effective dose (Mus musculus [5]): ≥ 400 mg/kg
Cc1nn(C)c2nc3ccccc3c(OCCCN(C)C)c12.Cl	Toxic		Activity (Mus musculus [6]): inactive
Cc1nn(Cc2ccccc2)c2nc3ccccc3c(NCCCN(C)C)c12.Cl	Toxic	inactive	
Cc1nn(C)c2nc3ccccc3c(NCCN3CCCC3)c12.Cl	Toxic	inactive	
Cc1nn(CCCN(C)C)c2nc3ccccc3cc12.Cl	Toxic	inactive	
Cc1nn(C)c2nc3cc(C(F)(F)F)ccc3c(NCCCN(C)C)c12.Cl	Toxic	inactive	
Cc1nn(C)c2nc3ccccc3c(NCCCN3CCCC3=O)c12.Cl	Toxic	inactive	
Cc1nn(C)c2nc3ccccc3c(NCCC3CCCN3C)c12.Cl (stereo not given)	Toxic	inactive	
COC(=O)Cn1nc(C)c2c(NCCCN(C)C)c3ccccc3nc21.Cl	Toxic	inactive	
Cc1nn(C)c2nc3ccccc3c(NCCCN3CCOCC3)c12.Cl			Activity (Mus musculus [3]): inactive; minimal effective dose (Mus musculus [4]): 300 mg/kg
Cc1nn(C)c2nc3ccccc3c(NCCc3ccccn3)c12.Cl	Toxic		Activity (Mus musculus [6]): inactive
Cc1nn(CCCN(C)C)c2nc3ccccc3c(NCCCN(C)C)c12.Cl	Toxic	inactive	Activity (Mus musculus [3]): inactive
CCn1nc(C)c2c(NCCCN(C)C)c3ccccc3nc21.Cl	Toxic	inactive	Activity (Mus musculus [3]): inactive; Activity (Mus musculus [7]): inactive
CCCCN(CCCC)CCCNc1c2ccccc2nc2c1c(C)nn2C.Cl	Toxic	inactive	
Cc1nn(C)c2nc3c(c(NCCCN(C)C)c12)CCCC3		inactive	Activity (Mus musculus [3]): inactive
Cc1nn(C(C)C)c2nc3ccccc3c(NCCCN(C)C)c12.Cl	Toxic		Activity (Mus musculus [6]): inactive
Cc1nn(C)c2nc3ccc(Cl)cc3c(NCCCN(C)C)c12.Cl	Toxic	inactive	
CCc1ccc2nc3c(c(C)nn3C)c(NCCCN(C)C)c2c1.Cl	Toxic	inactive	minimal effective dose (Mus musculus [5]): 200 mg/kg
Cc1cccc2nc3c(c(C)nn3C)c(NCCCN(C)C)c12.Cl	Toxic	inactive	Activity (Mus musculus [3]): inactive
CCc1ccc2c(NCCCN(C)C)c3c(C)nn(C)c3nc2c1.Cl	Toxic	inactive	minimal effective dose (Mus musculus [5]): 200 mg/kg
Cc1nn(C)c2nc3ccc([N+](=O)[O-])cc3c(NCCCN(C)C)c12.Cl	Toxic	inactive	
Cc1nn(C)c2nc3ccccc3c(NCCCN3CCCCC3)c12.Cl	Toxic	inactive	minimal effective dose (Mus musculus [5]): 200 mg/kg
CCc1nn(C)c2nc3ccccc3c(NCCCN(C)C)c12.Cl	Toxic	inactive	minimal effective dose (Mus musculus [5]): 200 mg/kg
CCC1CCC(C)N(CCCNc2c3ccccc3nc3c2c(C)nn3C)C1.Cl (stereo not given)	Toxic	inactive	
